In ChEMBL document CHEMBL3272052, “Imidazo[1,2-a]-s-triazine nucleosides. Synthesis and antiviral activity of the N-bridgehead guanine, guanosine, and guanosine monophosphate analogues of imidazo[1,2-a]-s-triazine” (J Med Chem, 1978):
Activity calls are given as the source filed them. No cut-off for these calls is given here.

How the values were obtained:
Assay type in all cases: functional, organism-based
Enterovirus [1] = assay: Antiviral activity against Rhinovirus 13 infected in human KB cells assessed as inhibition of virus-induced cytopathic effect after 72 hrs by microscopic analysis relative to control
Outline: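 KB (human nasopharyngeal carcinoma) monolayers, 19-24 h old, were infected with 320 CCID50 of virus. Compound was added within 15 min at one-half-log dilutions from 1000 to 1 µg/mL. After 72 h at 37 °C, CPE and cytotoxicity were scored microscopically (0-4). The virus rating sums the control-minus-treated CPE scores over all levels, halving any level showing partial toxicity.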

Enterovirus [2] = assay: Antiviral activity against Rhinovirus 8 infected in human KB cells assessed as inhibition of virus-induced cytopathic effect after 72 hrs by microscopic analysis relative to control
Enterovirus [3] = assay: Antiviral activity against Rhinovirus 30 infected in human KB cells assessed as inhibition of virus-induced cytopathic effect after 72 hrs by microscopic analysis relative to control
Enterovirus [4] = assay: Antiviral activity against Rhinovirus 1A infected in human KB cells assessed as inhibition of virus-induced cytopathic effect after 72 hrs by microscopic analysis relative to control
Enterovirus [5] = assay: Antiviral activity against Rhinovirus 2 infected in human KB cells assessed as inhibition of virus-induced cytopathic effect after 72 hrs by microscopic analysis relative to control

| SMILES | inhibition (Enterovirus [1]) | inhibition (Enterovirus [2]) | inhibition (Enterovirus [3]) | inhibition (Enterovirus [4]) | inhibition (Enterovirus [5]) |
| --- | --- | --- | --- | --- | --- |
| Nc1nc(=O)n2ccn([C@@H]3O[C@H](COC(=O)c4ccccc4)[C@@H](OC(=O)c4ccccc4)[C@H]3OC(=O)c3ccccc3)c2n1 | inactive | – | – | – | – |
| Nc1nc(=O)n2cc[nH]c2n1 | Active | Active | Active | Active | Active |
| NC(=O)c1ncn([C@@H]2O[C@H](CO)[C@@H](O)[C@H]2O)n1 | Active | Active | Active | Active | Active |
| O=c1[nH]c(=O)n2ccnc2[nH]1 | inactive | – | – | – | – |
| O=c1nc2n([C@@H]3O[C@H](CO)[C@@H](O)[C@H]3O)ccn2c(=O)[nH]1 | inactive | – | – | – | – |
| Nc1nc(=O)n2ccn([C@@H]3O[C@H](CO)[C@@H](O)[C@H]3O)c2n1 | inactive | inactive | inactive | Active | Active |
| Nc1nc(=O)n2ccn([C@@H]3O[C@H](COP(=O)(O)O)[C@@H](O)[C@H]3O)c2n1 | inactive | inactive | inactive | inactive | Active |
